# Screens deposited in PubChem by several laboratories.
# HEK293 NFkB inh – inhibitors of the PMA/ionomycin-induced NF-kB reporter in HEK293 cells | hit rate 0.21% among 62,000 | inhibition, % at 3 µM | AID 465 | HEK-293 NF-kB luciferase reporter, luminescence;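 active means inhibition above the mean of all tested compounds plus 3 SD, cut at about 40% in these data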;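 further: 0% = stimulated DMSO wells and 100% = 10 µM reference inhibitor 5653914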
#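 Signal: luciferase luminescence; Material: HEK-293 cells with stable firefly luciferase reporter driven by four HIV NF-kB elements; Probe or stimulus: PMA with ionomycin; Replication: tested once; Times: 1 h compound pretreatment, then 16 h stimulation at 37 °C, 5% CO2; Benchmarks: DMSO and 10 µM reference inhibitor; Evaluation: per-plate % inhibition versus controls.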
# D1 allo mod – D1 dopamine receptor (human) allosteric modulation; P21728; HEK293 D1, CRE-luciferase, dopamine EC30 potentiation; actives deviate in either direction; B-score at 10 µM; hit rate 5.9% among 58,000;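 active means luminescence count or its row- and column-corrected plate score outside the 99.7% band of the plate's sample wells, on either side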
# M1 agonist – M1 muscarinic receptor agonism | CHO-M1 cells, Fluo-4 calcium fluorescence, agonist mode; active compounds read high | B-score at 10 µM | hit rate 3% among 64,000;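 active means fluorescence rise, raw or as B-score row- and column-corrected plate score, outside the 99.7% band of its plate's samples, either direction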
# DAT uptake mod – changed human dopamine transporter uptake under cocaine IC80. Q01959. LLC-PK1 hDAT cells, [14C]-dopamine uptake with cocaine IC80; actives deviate in either direction. B-score at 10 µM. hit rate 1.3% among 110,000. AID 449768;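 active means Z score or B-score, a plate-position-corrected score, falls beyond the plate's 99.7% confidence bounds, in either direction; inactive means both scores lie inside the 99.7% bounds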;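 further: scored against the spread of the other compound wells on the same plate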
# Target sequence (Q01959 whole entry, looked up): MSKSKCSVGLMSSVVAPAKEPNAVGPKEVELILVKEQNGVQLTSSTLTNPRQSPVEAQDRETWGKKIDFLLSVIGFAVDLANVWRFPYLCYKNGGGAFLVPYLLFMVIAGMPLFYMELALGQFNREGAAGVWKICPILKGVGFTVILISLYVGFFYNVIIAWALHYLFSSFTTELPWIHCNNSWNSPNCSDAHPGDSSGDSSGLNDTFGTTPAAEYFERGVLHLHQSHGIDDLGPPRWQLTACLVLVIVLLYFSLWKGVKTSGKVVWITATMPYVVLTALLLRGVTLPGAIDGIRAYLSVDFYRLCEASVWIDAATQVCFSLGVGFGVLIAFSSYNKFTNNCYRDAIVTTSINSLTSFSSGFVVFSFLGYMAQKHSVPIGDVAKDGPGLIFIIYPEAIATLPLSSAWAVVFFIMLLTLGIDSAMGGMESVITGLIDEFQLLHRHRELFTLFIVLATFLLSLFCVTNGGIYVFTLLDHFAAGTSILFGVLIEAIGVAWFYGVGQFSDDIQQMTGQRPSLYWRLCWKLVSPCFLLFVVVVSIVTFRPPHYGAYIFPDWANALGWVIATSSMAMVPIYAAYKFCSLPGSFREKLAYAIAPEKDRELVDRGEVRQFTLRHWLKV
# BAP1 inh – inhibitors of human BAP1 deubiquitinase; Q92560; recombinant BAP1, Ub-AMC hydrolysis fluorescence kinetic; active compounds read low; calls only at 20 µM; hit rate 0.48% among 72,000; AID 436;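 active means activity remaining at or below 50% of control, provided the compound also passes the data quality filters; inactive means the rest, including low values that fail the filters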;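 further: 100% = DMSO wells rate and 0% = substrate alone blank rate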
# M1 antag – M1 muscarinic receptor (rat) antagonism | P08482 | CHO-M1 cells, Fluo-4 calcium, ACh EC80 antagonist mode; active compounds read low | B-score at 10 µM | hit rate 3.4% among 64,000 | AID 628;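 active means calcium fluorescence response, raw or row-and-column corrected B-score, differing from the plate sample mean either way at a set confidence level, mostly lower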
# * hit, by the source's call; i = inactive; . = no result given. An excerpt weighted towards active compounds, which were near 7.2% of everything screened.
SMILES,HEK293 NFkB inh,D1 allo mod,M1 agonist,DAT uptake mod,BAP1 inh,M1 antag
Cc1cc(NC(=O)c2cc(-c3ccccn3)nc3ccccc23)no1,6,.,-0.35,0.18,i,-1.2
Cc1ccc(C(=O)C[n+]2ccc3ccccc3c2)cc1[N+](=O)[O-],.,.,.,.,i,.
CCOC(=O)Cc1nnc(NC(=O)c2ccccc2OC)s1,9,-0.73,-0.98,-0.092,i,0.24
CCCCN(C(=O)NC(=O)NC(C)(C)C)S(C)(=O)=O,.,.,.,.,i,.
COc1ccccc1C1Oc2ccccc2C2CC(c3ccc(Cl)cc3)=NN21 (stereo not given),.,.,.,.,i,.
O=C1C(C=Nc2ccccc2O)=C(O)c2ccccc21,11,-5.6*,-0.072,-0.5,i,-1.1
O=C1CC(NCCC2=CCCCC2)C(=O)N1c1cccc(Cl)c1Cl (stereo not given),.,.,.,3.5*,.,.
COc1cccc(N2CCN(c3ncnc4c3[nH]c3ccc(F)cc34)CC2C)c1 (stereo not given),.,-5.2*,7.8*,0.94,.,-6.1*
COc1cc(C(=O)Nc2ccc(-c3nc4ccccc4[nH]3)cc2)cc(OC)c1OC,.,.,.,.,i,.
c1ccc(-c2nnc(Cn3c4ccccc4c4nc5ccccc5nc43)o2)cc1,-18,0.5,0,.,.,0
COC(=O)C1=C(C)Nc2ncnn2C1c1ccc(Cl)cc1 (stereo not given),.,.,.,.,i,.
O=C(NC1CC1)c1cccc(Nc2ccc(-c3ccc4c(c3)OCCO4)nn2)c1,-16,0.29,3.8*,-0.0026,i,-2.7
CCOC(=O)Nc1ccc(S(=O)(=O)NCCCN2CCOCC2)cc1,13,-0.76,0,-0.83,i,-0.42
C=C(C)CSc1nc2c(c(=O)[nH]c(=O)n2C)n1Cc1ccccc1,18,11*,0.19,0.29,i,-0.025
O=C(CSc1nc2ccccc2c(=O)n1-c1ccccc1)c1ccc(F)cc1,.,.,.,.,i,.
COc1ccc(-c2nnc(SCC(=O)NCc3cccs3)n2C(C)C)cc1,.,.,.,0.087,.,.
CC(C)c1nc(SCc2c(F)cccc2Cl)c2c(=O)n(C)c(=O)n(C)c2n1,5,-3.7*,2.3,3.3*,i,-2.1
COc1ccc(C(=O)OCCN2C(=O)c3ccccc3C2=O)cc1,18,1.2,1.8,-0.13,i,0.31
COc1ccc(/C=C/c2ccncc2)cc1,.,.,.,0.53,.,.
CCOC(=O)/C=C(\C)Nc1cc(C)nn1-c1ccccc1,6,-4.8*,.,-0.047,i,.
COc1ccc2noc3c2c1C(=O)c1ccccc1-3,-1,5*,354*,.,i,-12*
Nc1c(C(=O)N2CCCCC2)sc(=S)n1-c1ccccc1,16,0.18,-0.0073,2.7*,i,-0.22
CCOC(=O)c1c(-c2ccccc2)c2cc([N+](=O)[O-])ccc2[nH]c1=O,.,.,.,.,i,.
COc1ccccc1C(=O)Nc1cccc(Cl)c1,.,.,.,.,i,.
CCOC(=O)c1c(-c2cccs2)csc1NC(C)=O,.,.,.,0.21,i,.
SMILES,HEK293 NFkB inh,D1 allo mod,M1 agonist,DAT uptake mod,BAP1 inh,M1 antag
CCCc1c(C(=O)OCC)[nH]c2c1C(=O)CCC2,18,0.64,-0.11,0.46,i,-1.1
CNC(=O)CSc1nnc(-c2cc(C)cc(C)c2)o1,7,-3.2*,1,-0.092,i,0.17
COc1cccc(N2CCN(Cc3nc4ccccc4c(=O)[nH]3)CC2)c1,6,-0.016,0.58,2.2*,i,0.92
C/C(=N/O)c1ccccn1,.,.,.,-4.6*,.,.
CC(C)C(=O)Nc1ccc(NC(=O)c2ccccn2)cn1,-7,-4.9*,-0.54,-1.5,.,0.097
Fc1ccc(Cn2nnc(-c3ccc(CN4CCOCC4)cc3)n2)cc1,1,0.03,0.94,-8*,i,-1.2
CCOC(=O)c1ccccc1NC(=O)c1ccc(OC)c(OC)c1,.,.,.,.,i,.
Cc1cc(N2CCN(C(=O)c3ccco3)CC2)nc(-c2ccccc2)n1,13,-3.7*,.,-0.52,i,.
COc1ccc(NC(=O)COc2ccccc2C(C)C)c(OC)c1,.,.,.,.,i,.
COc1cccc(C(=O)Nc2nc(-c3ccc(Cl)cc3)cs2)c1,.,.,.,.,i,.
COc1ccc(C2(C(N)=O)CCCCC2)cc1OC,13,8.5*,-0.091,-1.9,i,0.47
